Source: PubChem BioAssay
HUVEC inhibit = inhibitors of HUVEC proliferation, primary screen, cell-based, 384-well | CellTiter-Glo luminescence, 72 h; active compounds read low | viability, % at 10 µM (by protocol) | 86,000 tested, 1.1% active;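 active means viability at or below 30%; inactive means viability above 30%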;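 further: 100% = median luminescence of DMSO-only cell control wells on each plate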
H69AR inhibit = proliferation blockers of H69AR lung cancer cells, primary screen, cell-based, human, 86K library; AID 598, 2007; viability, % at 10 µM; 85,000 tested, 6% active; H69AR lung tumor viability, ATP luminescence, 72 h; active compounds read low;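 active means viability at or below 40%; inactive means viability above 40%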;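 further: multidrug resistant small cell line overexpressing MRP-1 efflux transporter; 100% = mean luminescence of untreated control wells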
Lung fibro prol = antiproliferative effect on LL 47 fibroblasts – human, LL 47 cells, CellTiter-Glo luminescence, primary screen; AID 719, 2007; LL 47 human lung fibroblast viability, ATP luminescence; active compounds read low; viability, % at 10 µM; 85,000 tested, 1.1% active;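 active means viability at or below 50% in the single dose screen; inactive means viability above 50%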;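 further: compound exposure lasted 72 h before the ATP readout; 100% = median luminescence of untreated cell-only wells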
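Assay system: human lung fibroblast line LL 47, low passage. Input: 1,150 fibroblasts seeded per well. Times: overnight cell rest, 72 h compound treatment at 37 °C. Evaluation: % viability of median cell-only signal. Technique: luminescent ATP detection, CellTiter-Glo. Control set: cell-only wells, no compound.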
bCat KO growth = primary screen for growth suppressors in beta-catenin knockout HCT116 cells (colon tumor, human); HCT116 beta-catenin knockout viability, CellTiter-Glo, 60 h; active compounds read low; 140,000 tested, 1.5% active; viability, % at 10 µM;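 active means viability at or under a set limit, the compound median less 4 SD, cut at about 6% in these data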;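 further: 0% = Hyamine 1622 control at 20 µM and 100% = untreated cell control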
HCT116 PTEN-null = growth suppression of PTEN-null HCT116, primary screen, cell-based, CellTiter-Glo; HCT116 PTEN-null viability, 60 h; active compounds read low; viability, % at 10 µM; 140,000 tested, 1.2% active; AID 827, 2007;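 active means viability at or below a set limit, 4 SD under the median of all tested compounds, cut at about 3.7% in these data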;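 further: PTEN knockout HCT116 line with beta catenin targeted HCT116 as companion control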
An asterisk follows results filed as active; . = no result given. This is one part of a sample in which hits are shown more often than they occur.

SMILES	HUVEC inhibit	H69AR inhibit	Lung fibro prol	bCat KO growth	HCT116 PTEN-null
CC(=O)c1ccccc1OCC(O)CN1CCN(C(c2ccccc2)c2ccccc2)CC1 (configuration not stated)	68.7	9.8*	77.2	37.8	37.3
CCOC(=O)N1CCN(S(=O)(=O)c2ccc(C(=O)Nc3nc4c(s3)CC(C)CC4)cc2)CC1 (configuration not stated)	16.6*	7.5*	7.7*	1.5*	1.2*
CNc1ccc(/C=C2\COc3ccccc3C2=O)cc1[N+](=O)[O-]	74.2	15.6*	95.9	88.9	75.5
CSC(=O)CC(=O)NC(=O)c1ccccc1	80.7	94.8	102.2	95.0	104.8
NC(=O)c1cc(Br)cc2c3c([nH]c12)CCCC3	41.6	17.9*	87.5	51.0	44.9
O=C(Nc1ccc(-c2nc3ccc(NC(=O)c4cccs4)cc3[nH]2)cc1)c1cccs1	4.1*	3.1*	41.3*	75.9	88.6
O=C1/C(=N/n2cnnc2)c2ccccc2N1Cc1ccccc1	69.8	17.3*	91.6	13.2	21.9
COc1cc2c(cc1NC(=O)Cc1ccc(C)cc1)oc1ccccc12	.	.	.	95.4	96.5
CC(C(=O)NC(=O)NC1CCCCC1)N1CCN(C(c2ccccc2)c2ccccc2)CC1 (configuration not stated)	.	.	.	57.3	47.4
N#CC1=C(SCC(=O)NC2CC2)NC(=O)C(C#N)C12CCCCC2 (configuration not stated)	83.6	100.5	95.1	94.9	101.4
Cc1cc(NC(=O)c2ccc3c(c2)C(=O)N(C2CCCCC2)C3=O)no1	92.1	26.9*	78.7	8.8	9.2
O=C(NC1CCCCC1)N(C1=NCCCCC1)c1ccc(Br)cc1	.	.	.	88.8	90.2
Cc1ccc(-c2csc3ncnc(NCCN4CCOCC4)c23)cc1	93.4	26.6*	90.8	92.0	93.2
O=C(NCN1C(=O)C2C3C=CC(C3)C2C1=O)Nc1nccs1 (configuration not stated)	.	.	.	92.9	95.2
O=C(NCc1cccnc1)c1ccc(Cl)c(Cl)c1	95.1	85.7	91.0	94.8	95.4
COc1ccc(C2c3c(oc4ccccc4c3=O)C(=O)N2c2ccccn2)cc1 (configuration not stated)	99.3	78.1	87.7	73.6	73.9
Cc1noc(C)c1CSc1nc2sc(C)c(C)c2c(=O)n1-c1ccccc1	69.0	59.1	85.1	55.2	59.1
Cc1csc(-c2cnn(-c3ccccc3)c2NC(=O)c2ccc(C(F)(F)F)cc2)n1	92.8	75.9	101.4	95.1	83.6
CC#CC[N+](C)(C)CCCCCCCCCCCC	.	.	.	0.8*	0.6*
CCCCOc1ccccc1NC(=O)CC1Nc2ccccc2NC1=O (configuration not stated)	86.3	40.0*	97.7	.	.
C=CCn1c(SCC(=O)NC(=O)NCc2ccco2)nc2sc(C)c(C)c2c1=O	57.0	11.4*	52.0	104.3	104.3
CCOc1ccc(NC(=NCc2ccc3c(c2)OCO3)SC2CC(=O)N(c3ccccc3)C2=O)cc1 (configuration not stated)	52.7	34.7*	83.5	70.3	69.3
O=C(Cn1cc(C(F)(F)F)ccc1=O)N/N=C/c1ccc(Cl)cc1	.	.	.	99.5	105.6
COc1ccccc1NC(=O)c1ccc(NC(=O)CSc2n[nH]c(N)n2)cc1	.	.	.	99.4	96.5
COc1ccc2[nH]c(=O)c(CN(Cc3cccs3)Cc3nnnn3Cc3ccccc3)cc2c1	82.8	32.8*	97.1	85.0	61.2
SMILES	HUVEC inhibit	H69AR inhibit	Lung fibro prol	bCat KO growth	HCT116 PTEN-null
CCCC1=C(C(=O)OCC)C(c2ccc(OC)c(C)c2OC)C(C#N)=C(N)O1 (configuration not stated)	.	.	.	99.4	91.9
CCOc1ccc(NC(=NCc2ccc3c(c2)OCO3)SC2CC(=O)N(c3ccc(OCC)cc3)C2=O)cc1 (configuration not stated)	25.9*	100.7	43.3*	2.2*	8.5
COc1ccc2oc(C(=O)c3ccccc3)c(NC(=O)CN3CCN(C)CC3)c2c1	32.0	0.7*	53.8	1.4*	1.6*
O=C(CC(SCc1ccco1)c1ccc(O)cc1)c1cccs1 (configuration not stated)	73.7	13.0*	86.1	11.1	20.3
COc1ccc(/C=C/C(=O)c2ccc(O)cc2)cc1COc1ccc(F)cc1	.	.	.	15.7	10.5
Brc1ccccc1OCCCn1cnc2ccccc21	16.4*	72.1	93.8	93.0	.
CCSc1nc2ccccc2n1C(=O)/C=C/c1ccc(OC)c(OC)c1	.	.	.	5.4*	4.8
CC(C(=O)Nc1ccccc1-c1ccccc1)N1CCN(S(=O)(=O)c2ccccc2)CC1 (configuration not stated)	.	.	.	83.7	86.1
CN(Cc1ccccc1)S(=O)(=O)c1ccc(Cl)c(C(=O)NCc2ccc3c(c2)OCO3)c1	.	.	.	87.2	82.0
CCc1ccccc1NC(=O)C(CC)Sc1nc2cc3c(cc2c(=O)n1Cc1ccco1)OCO3 (configuration not stated)	46.1	6.3*	84.8	102.4	101.1
COc1cccc(C(=O)NC(=S)N2CCN(c3ccc(C(F)(F)F)cc3[N+](=O)[O-])CC2)c1	.	.	.	70.9	80.9
COc1cc(N=c2ssnc2Cl)cc(OC)c1	89.6	0.0*	70.2	85.0	95.9
Cc1cccc(C(=O)Nc2ccc(C(=O)/C=C/c3cccnc3)cc2)c1	.	.	.	1.4*	1.6*
Cc1ccc(-n2c(C)cc(/C=C3\NC(=O)NC3=O)c2C)c(C)c1	.	.	.	84.6	83.6
CCOc1ccc(N(CC(=O)Nc2cccc(Cl)c2)S(=O)(=O)c2c(C)noc2C)cc1	80.3	30.1*	73.3	28.3	22.8
C/C(Cl)=C\Cn1c(N2CCCC2)nc2c1c(=O)[nH]c(=O)n2C	96.5	69.9	91.9	105.0	95.0
O=C(COC(=O)/C=C/c1ccccc1Cl)NCCc1ccc(Cl)cc1Cl	.	.	.	94.4	102.0
Cc1cccnc1NC(=O)c1ccc([N+](=O)[O-])o1	.	.	.	55.7	45.1
CCCSc1nnc(NC(=O)Nc2ccc(F)cc2)s1	46.8	10.8*	47.0*	42.3	41.5
CCCCCn1c(N2CCN(c3cccc(Cl)c3)CC2)nc2c1c(=O)[nH]c(=O)n2C	85.4	59.0	99.2	64.5	56.3
O=C(CN(C(=O)c1cc2c(s1)CCC2)C1CCCC1)NCc1cccs1	97.5	66.2	92.0	48.6	44.1
CC(C)(C)C1CCc2c(C(=O)NNC(=O)CCC(=O)O)csc2C1 (configuration not stated)	.	.	.	87.9	100.9
CC(C)CC(=O)NC(=S)N1CCN(c2ccc([N+](=O)[O-])cc2Cl)CC1	.	.	.	81.8	76.3
Fc1cccc2sc(Nc3nnc(-c4ccco4)o3)nc12	56.8	36.9*	64.6	19.0	18.8
CN(C)S(=O)(=O)c1cccc(N=C2NN=C(c3ccccc3)CS2)c1	.	.	.	5.2*	3.8*
